Data set [1] concerns the target T1, Gastrin/cholecystokinin type B receptor (Homo sapiens, UniProt P32239).
T1 sequence (P32239 whole entry): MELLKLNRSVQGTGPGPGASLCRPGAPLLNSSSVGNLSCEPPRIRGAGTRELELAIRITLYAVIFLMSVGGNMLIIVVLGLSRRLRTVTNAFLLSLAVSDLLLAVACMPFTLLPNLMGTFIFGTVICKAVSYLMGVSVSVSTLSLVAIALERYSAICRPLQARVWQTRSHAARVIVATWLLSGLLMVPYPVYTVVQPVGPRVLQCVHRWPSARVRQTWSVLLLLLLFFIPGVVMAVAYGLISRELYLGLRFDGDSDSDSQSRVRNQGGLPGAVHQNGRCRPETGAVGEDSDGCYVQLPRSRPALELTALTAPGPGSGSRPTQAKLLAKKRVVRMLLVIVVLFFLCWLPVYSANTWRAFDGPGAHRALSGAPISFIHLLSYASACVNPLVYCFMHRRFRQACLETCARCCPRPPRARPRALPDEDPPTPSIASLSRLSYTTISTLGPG
Nature of the data set: Displacement of [125I]CCK8S from human CCK2R. In short, it runs like this:
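Radioligand competition binding at human CCK-2R against [125I]-CCK-8S. The pIC50 is the concentration displacing 50% of tracer binding, converted to pKi by the Cheng–Prusoff method.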

Data set [2] addresses T2, Cholecystokinin receptor type A (Homo sapiens, UniProt P32238).
T2 sequence (P32238 whole entry): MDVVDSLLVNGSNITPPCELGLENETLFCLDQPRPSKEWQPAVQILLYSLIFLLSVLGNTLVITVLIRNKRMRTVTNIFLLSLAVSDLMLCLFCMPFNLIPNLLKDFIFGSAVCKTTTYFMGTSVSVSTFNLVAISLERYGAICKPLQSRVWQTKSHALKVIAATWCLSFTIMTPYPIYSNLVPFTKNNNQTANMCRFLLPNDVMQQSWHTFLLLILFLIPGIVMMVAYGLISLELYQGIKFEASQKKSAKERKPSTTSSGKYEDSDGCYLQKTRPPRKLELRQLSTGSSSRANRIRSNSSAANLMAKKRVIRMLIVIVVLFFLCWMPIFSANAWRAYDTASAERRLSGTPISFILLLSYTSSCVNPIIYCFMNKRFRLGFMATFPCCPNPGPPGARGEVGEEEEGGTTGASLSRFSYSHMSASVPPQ
Description: Displacement of [125I]CCK8S from human CCK1R. On the technique in general: Displacement assays read how much labelled ligand stays bound in the presence of the test substance.

A short description of data set [3]: Clearance in rat at 2 umol/kg, iv. Type of data set: ADME, organism-based. The following applies: in vivo. In short, it runs like this:
(§1)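 Rat pharmacokinetics after an intravenous dose of […]. Clearance and half-life were derived from the iv dosing.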

Data set [4] is described as follows: Bioavailability in rat at 2 umol/kg, po. Type of data set: ADME, organism-based. The following applies: in vivo. The method in brief:
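Rat oral dosing at […]. Bioavailability is reported as relative fraction absorbed (%F) from the po dose.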

A short description of data set [5]: Half life in rat at 2 umol/kg, iv. Type of data set: ADME, organism-based. Conditions: in vivo. The method in brief: as §1
A short description of data set [6]: Metabolic stability in human liver microsome assessed as compound remaining after 30 mins. Conditions: liver microsomes, read-out: Stability. The data set is classed as ADME. The method in brief: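 Incubation for 30 min with pooled human liver microsome preparations (n = 20). Stability is expressed as percent of parent remaining.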
Background: Microsomes from liver hold many membrane-bound enzymes, among them those of drug oxidation.

Molecules are shown by their SMILES.

For orientation: Ki means the dissociation constant of the complex between target and ligand, obtained from inhibition or displacement. For orientation: clearance means the volume of plasma or blood freed of the substance per unit of time. A low value points to a low capacity for elimination. Broadly, the bioavailability is dose-corrected exposure relative to a reference, in per cent. Read a high bioavailability as good availability. One may read the half-life as the time needed for the level to fall by half in the phase considered. A low value points to fast loss.

For `O=C(c1ccc(Br)cc1NS(=O)(=O)c1cccc2[nH]cnc12)N1CCCCC1`, the Ki is 1.58 µM in data set [1] and greater than 10 µM in data set [2].

For the compound `Cn1nnc2c(S(=O)(=O)Nc3cc(Br)ccc3C(=O)N3CCCCC3)cccc21`, the Ki in data set [1] was 2 µM; in data set [2] it was greater than 10 µM.

On to `O=C(c1ccc(Br)cc1NS(=O)(=O)c1cccc2scnc12)N1CCCCC1`, for which the values for the inhibition constant (Ki) in data set [1] and in data set [2] were 0.0794 µM and greater than 10 µM, respectively.

On to `Cn1nc2cccc(S(=O)(=O)Nc3cc(Br)ccc3C(=O)N3CCCCC3)c2n1`, for which the inhibition constant (Ki) is 0.794 µM in data set [1] and greater than 10 µM in data set [2].

Turning to `O=C(c1ccc(Br)cc1NS(=O)(=O)c1cccc2nccnc12)N1CCCCC1`, in data set [3], the clearance is 13.8 mL/min/kg. The compound further gave a bioavailability in data set [4] of 50%. The same compound showed a half-life in data set [5] of 20.4 min. Besides, the remaining at 0.5 h in data set [6] amounted to 21%. The compound further had a Ki in data set [2] greater than 10 µM.

Consider `O=C(NCc1ccc(Cl)cc1)c1ccc(Br)cc1NS(=O)(=O)c1cccc2nsnc12`, for which the inhibition constant Ki was 0.501 µM in data set [1] and greater than 10 µM in data set [2].

Turning to `O=C(c1ccc(Br)cc1NS(=O)(=O)c1ccc2ncsc2c1)N1CCCCC1`, the Ki in data set [1] was 3.16 µM; in data set [2], greater than 10 µM.

In the case of `O=C(c1ccc(Br)cc1NS(=O)(=O)c1cccc2ncsc12)N1CCCCC1`, the Ki in data set [1] is 0.794 µM; in data set [2] it was greater than 10 µM.

`Cc1nc2cccc(S(=O)(=O)Nc3cc(Br)ccc3C(=O)N3CCCCC3)c2s1`: the results for the Ki in data set [1] and in data set [2] were 5.01 µM and greater than 10 µM, respectively.

In the case of `Cn1nc2ccc(S(=O)(=O)Nc3cc(Br)ccc3C(=O)N3CCCCC3)cc2n1`, the inhibition constant (Ki) in data set [1] and in data set [2] was greater than 10 µM throughout.
